Reference: ChEMBL document CHEMBL4414643, “Pharmacokinetics of Phytocannabinoid Acids and Anticonvulsant Effect of Cannabidiolic Acid in a Mouse Model of Dravet Syndrome” (J Nat Prod, 2019)

Key:
[1] = test system: Mus musculus; assay: Anticonvulsant activity against hyperthermia-induced seizure in ip administered Scn1aRX/+ mouse model of Dravet syndrome assessed as effective dose causing increase in generalized tonic-clonic seizure temperature threshold measured by RET-3 rectal probe; format: functional
[2] = Cmax in anesthetized C57BL/6J mouse brain at 5 mg/kg, ip administered as single dose measured upto 240 mins by LC-MS/MS analysis; format: ADME, organism-based; parameters: dose 5 mg/kg, route intraperitoneal; conditions: C57BL/6J, brain, read-out: Cmax
Summary of the method: (§1)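 Male and female mice (C57BL/6J or C57BL/6J x 129 F1), postnatal days 21-28, single i.p. injection at 10 mL/kg in vegetable oil or ethanol–Tween 80–saline (1:1:18). Blood taken by cardiac puncture under isoflurane at time points 15–240 min. Plasma and PBS brain homogenate extracted with ice-cold acetonitrile, diazepam internal standard, quantified by LC-MS/MS. Mean concentrations per time point (n = 3-5); noncompartmental analysis.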

[3] = Half life in anesthetized C57BL/6J mouse brain at 5 mg/kg, ip administered as single dose measured upto 240 mins by LC-MS/MS analysis; format: ADME, organism-based; summary of the method: as §1
[4] = Partition coefficient, log P of compound; format: physicochemical; conditions: octanol/water
[5] = Ratio of drug level in anesthetized C57BL/6J mouse brain to plasma at 5 mg/kg, ip administered as single dose measured upto 240 mins by LC-MS/MS analysis; format: ADME, organism-based; conditions: read-out: BPR; summary of the method: as §1
[6] = Cmax in anesthetized C57BL/6J mouse plasma at 5 mg/kg, ip administered as single dose measured upto 240 mins by LC-MS/MS analysis; format: ADME, organism-based; parameters: dose 5 mg/kg, route intraperitoneal; summary of the method: as §1
[7] = Half life in anesthetized C57BL/6J mouse plasma at 5 mg/kg, ip administered as single dose measured upto 240 mins by LC-MS/MS analysis; format: ADME, organism-based; summary of the method: as §1
[8] = Dissociation constant, pKa of compound; format: physicochemical
[9] = AUC in anesthetized C57BL/6J mouse brain at 5 mg/kg, ip administered as single dose measured upto 240 mins by LC-MS/MS analysis; format: ADME, organism-based; parameters: time < 4 hr, dose 5 mg/kg, route intraperitoneal; summary of the method: as §1
[10] = AUC in anesthetized C57BL/6J mouse plasma at 5 mg/kg, ip administered as single dose measured upto 240 mins by LC-MS/MS analysis; format: ADME, organism-based; parameters: dose 5 mg/kg, time < 4 hr, route intraperitoneal; summary of the method: as §1
[11] = Drug metabolism in brain of anesthetized C57BL/6J mouse assessed as decrease in decarboxylation of parent compound at 5 mg/kg, ip by LC-MS/MS analysis; format: ADME, organism-based; conditions: in vivo
Summary of the method: (§2)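 Mice aged 21-28 days postnatal received one i.p. dose (10 mL/kg), and plasma and brain were sampled at 15–240 min. Decarboxylated neutral cannabinoids were measured by LC-MS/MS against known standards, alongside the parent acid.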

[12] = Tmax in anesthetized C57BL/6J mouse brain at 5 mg/kg, ip administered as single dose measured upto 240 mins by LC-MS/MS analysis; format: ADME, organism-based; summary of the method: as §1
[13] = Tmax in anesthetized C57BL/6J mouse plasma at 5 mg/kg, ip administered as single dose measured upto 240 mins by LC-MS/MS analysis; format: ADME, organism-based; summary of the method: as §1
[14] = Drug metabolism in plasma of anesthetized C57BL/6J mouse assessed as decrease in decarboxylation of parent compound at 5 mg/kg, ip by LC-MS/MS analysis; format: ADME, organism-based; conditions: in vivo; summary of the method: as §2
[15] = Cmax in anesthetized C57BL/6J mouse plasma at 10 mg/kg, ip administered as single dose measured upto 240 mins in presence of vegetable oil by LC-MS/MS analysis; format: ADME, organism-based; parameters: dose 10 mg/kg, route intraperitoneal; summary of the method: as §1
[16] = AUC in anesthetized C57BL/6J mouse plasma at 10 mg/kg, ip administered as single dose measured upto 240 mins in presence of vegetable oil by LC-MS/MS analysis; format: ADME, organism-based; parameters: time < 4 hr, dose 10 mg/kg, route intraperitoneal; summary of the method: as §1
[17] = AUC in anesthetized C57BL/6J mouse plasma at 10 mg/kg, ip administered as single dose measured upto 240 mins in presence of tween-80 by LC-MS/MS analysis; format: ADME, organism-based; parameters: dose 10 mg/kg, time < 4 hr, route intraperitoneal; summary of the method: as §1
[18] = Cmax in anesthetized C57BL/6J mouse brain at 10 mg/kg, ip administered as single dose measured upto 240 mins in presence of vegetable oil by LC-MS/MS analysis; format: ADME, organism-based; parameters: dose 10 mg/kg, route intraperitoneal; conditions: in vivo, 4 h, BLD = below limit of detection; summary of the method: as §1
[19] = Tmax in anesthetized C57BL/6J mouse plasma at 10 mg/kg, ip administered as single dose measured upto 240 mins by LC-MS/MS analysis; format: ADME, organism-based; summary of the method: as §1
[20] = Cmax in anesthetized C57BL/6J mouse plasma at 10 mg/kg, ip administered as single dose measured upto 240 mins by LC-MS/MS analysis; format: ADME, organism-based; parameters: dose 10 mg/kg, route intraperitoneal; summary of the method: as §1
[21] = Drug uptake in plasma of anesthetized C57BL/6J mouse assessed as purity of compound at 10 mg/kg, ip by LC-MS/MS analysis; format: ADME, organism-based; conditions: in vivo; summary of the method: as §2
[22] = Half life in anesthetized C57BL/6J mouse plasma at 10 mg/kg, ip administered as single dose measured upto 240 mins in presence of vegetable oil by LC-MS/MS analysis; format: ADME, organism-based; summary of the method: as §1
[23] = Drug metabolism in brain of anesthetized C57BL/6J mouse at 10 mg/kg, ip by LC-MS/MS analysis; format: ADME, organism-based; conditions: in vivo; summary of the method: as §2
[24] = Tmax in anesthetized C57BL/6J mouse plasma at 10 mg/kg, ip administered as single dose measured upto 240 mins in presence of tween-80 by LC-MS/MS analysis; format: ADME, organism-based; summary of the method: as §1
[25] = Drug uptake in plasma of anesthetized C57BL/6J mouse at 10 mg/kg, ip by LC-MS/MS analysis; format: ADME, organism-based; conditions: in vivo; summary of the method: as §2
[26] = Tmax in anesthetized C57BL/6J mouse plasma at 10 mg/kg, ip administered as single dose measured upto 240 mins in presence of vegetable oil by LC-MS/MS analysis; format: ADME, organism-based; summary of the method: as §1
[27] = Cmax in anesthetized C57BL/6J mouse brain at 10 mg/kg, ip administered as single dose measured upto 240 mins by LC-MS/MS analysis; format: ADME, organism-based; parameters: dose 10 mg/kg, route intraperitoneal; conditions: in vivo, 4 h, BLD = below limit of detection; summary of the method: as §1
[28] = AUC in anesthetized C57BL/6J mouse plasma at 10 mg/kg, ip administered as single dose measured upto 240 mins by LC-MS/MS analysis; format: ADME, organism-based; parameters: time < 4 hr, dose 10 mg/kg, route intraperitoneal; summary of the method: as §1
[29] = Half life in anesthetized C57BL/6J mouse plasma at 10 mg/kg, ip administered as single dose measured upto 240 mins by LC-MS/MS analysis; format: ADME, organism-based; summary of the method: as §1
[30] = Cmax in anesthetized C57BL/6J mouse plasma at 10 mg/kg, ip administered as single dose measured upto 240 mins in presence of tween-80 by LC-MS/MS analysis; format: ADME, organism-based; parameters: dose 10 mg/kg, route intraperitoneal; summary of the method: as §1
[31] = Half life in anesthetized C57BL/6J mouse plasma at 10 mg/kg, ip administered as single dose measured upto 240 mins in presence of tween-80 by LC-MS/MS analysis; format: ADME, organism-based; summary of the method: as §1
[32] = Cmax in anesthetized C57BL/6J mouse brain at 10 mg/kg, ip administered as single dose measured upto 240 mins in presence of tween-80 by LC-MS/MS analysis; format: ADME, organism-based; parameters: dose 10 mg/kg, route intraperitoneal; conditions: in vivo, 4 h, BLD = below limit of detection; summary of the method: as §1

C=C(C)[C@@H]1CCC(C)=C[C@H]1c1c(O)cc(CCCCC)cc1O [CANNABIDIOL]
ED [1]: 100 mg/kg

C=C(C)[C@@H]1CCC(C)=C[C@H]1c1c(O)cc(CCC)c(C(=O)O)c1O
Cmax [2]: 800 ng/mL
half-life [3]: 19 min
logP [4]: 5.94
Kp at 4 h [5]: 0.02
Cmax [6]: 21000 ng/mL
half-life [7]: 49 min
pKa [8]: 2.91
AUC at 4 h [9]: 550 ng·h/mL
AUC at 4 h [10]: 24800 ng·h/mL
Drug metabolism [11]: Metabolite_Notdetected
Tmax [12]: 30 min
Tmax [13]: 15 min
Drug metabolism [14]: Metabolite_Notdetected

CCCCCc1cc2c(c(O)c1C(=O)O)[C@@H]1C=C(C)CC[C@H]1C(C)(C)O2 [DELTA9-TETRAHYDROCANNABINOLIC ACID A]
Cmax [15]: 2800 ng/mL
AUC at 4 h [16]: 5030 ng·h/mL
logP [4]: 6.25
AUC at 4 h [17]: 5630 ng·h/mL
Cmax [18]: Bld
Tmax [19]: 15 min
Cmax [20]: 2800 ng/mL
pKa [8]: 2.89
Drug uptake [21]: 95%
half-life [22]: 67 min
Drug metabolism [23]: Metabolite_Notdetected
Tmax [24]: 15 min
Drug uptake [25]: 1%
Tmax [26]: 15 min
Cmax [27]: Bld
AUC at 4 h [28]: 5030 ng·h/mL
half-life [29]: 67 min
Cmax [30]: 6900 ng/mL
half-life [31]: 33 min
Cmax [32]: Bld
